Source: article PMC9990178 (Cell Chemical Biology, 2023)

Columns and labels:
Smad3 phosphorylation [1] = assay: N protein-induced Smad3 phosphorylation/activation in HFL-1 cells; format: cell-based, human
[2] = tested on: Smad2/3 nuclear translocation; assay: Smad2/3 nuclear translocation in HFL-1 cells; format: cell-based, human; conditions: 24 h
Summary of the method: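 HFL-1 cells expressing N protein treated with test compound for 24 h. Fixed in 4% formaldehyde and blocked in PBS with 3% BSA and 0.2% Triton X-100. Primary antibody overnight at 4°C; secondary antibody 1 h at room temperature in the dark; nuclei stained with DAPI for 10 min. Smad2/3 localization imaged by confocal microscopy.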

TβRI polymerization = TβRI polymerization (Homo sapiens, UniProt P36897); assay: Crosslinking assay, N protein-induced TβRI polymerization; format: cell-based; conditions: HFL-1 cells, 24 h
TβRI polymerization, sequence (P36897 34-503): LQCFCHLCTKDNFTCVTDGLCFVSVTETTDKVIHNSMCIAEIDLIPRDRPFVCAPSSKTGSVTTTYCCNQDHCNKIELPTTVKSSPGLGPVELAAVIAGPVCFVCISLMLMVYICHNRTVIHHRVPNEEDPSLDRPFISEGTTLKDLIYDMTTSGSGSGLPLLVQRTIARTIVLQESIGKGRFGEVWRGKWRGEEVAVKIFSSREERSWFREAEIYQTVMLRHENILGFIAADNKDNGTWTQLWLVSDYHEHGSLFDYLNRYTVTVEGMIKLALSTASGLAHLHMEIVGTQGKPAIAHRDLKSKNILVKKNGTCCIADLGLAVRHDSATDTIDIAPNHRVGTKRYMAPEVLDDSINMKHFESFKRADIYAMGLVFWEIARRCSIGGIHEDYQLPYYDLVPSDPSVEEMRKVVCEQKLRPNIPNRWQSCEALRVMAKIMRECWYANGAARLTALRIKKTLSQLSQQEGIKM

TβRI phosphorylation = assay: N protein-induced TβRI phosphorylation in HFL-1 cells; format: cell-based, human; conditions: 10 μM, 24 h
α-SMA = assay: N protein-induced α-SMA/COL1A1 expression; format: cell-based, human
Summary of the method: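 HFL-1 cells transfected with N protein plasmid, then exposed to test compounds (10 µM for derivative comparison; otherwise varied times and doses). α-SMA and COL1A1 measured by western blot, normalized to tubulin. For collagen secretion, culture medium concentrated, held 16 h at 4°C and centrifuged; pellet dissolved in 0.05 M acetic acid, stained with Sirius red, washed, extracted, and read at 530 nm.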

[3] = tested on: IL6, IL8, CCL2, CXCL10 mRNA; assay: qRT-PCR of N protein-induced cytokine mRNA in HFL-1 cells; format: cell-based, human; conditions: 20 μM
[4] = Body and organ weight, behavior during RMY-205 administration; format: in vivo, mice
TβRI = TβRI (Homo sapiens, UniProt P36897); assay: ITC assay, binding to TβRI; conditions: GST-tagged protein
TβRI, sequence (P36897 34-503): as above

[5] = Pharmacokinetic analysis in ICR mice; format: in vivo; conditions: male, mouse, plasma
Summary of the method: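 Male ICR mice (8 weeks) received a single dose of test compound: 2 mg/kg i.v., or 10 mg/kg i.p. or by oral gavage. Blood sampled at 5, 15 and 30 min and at 1, 2, 4, 8 and 24 h. Plasma obtained by centrifugation at 1,500g for 10 min, and compound content in plasma assayed.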

Smad3 = Smad3 (Homo sapiens, UniProt P84022); assay: ITC assay, RMY-205 binding to Smad3
Smad3, sequence (P84022 whole entry): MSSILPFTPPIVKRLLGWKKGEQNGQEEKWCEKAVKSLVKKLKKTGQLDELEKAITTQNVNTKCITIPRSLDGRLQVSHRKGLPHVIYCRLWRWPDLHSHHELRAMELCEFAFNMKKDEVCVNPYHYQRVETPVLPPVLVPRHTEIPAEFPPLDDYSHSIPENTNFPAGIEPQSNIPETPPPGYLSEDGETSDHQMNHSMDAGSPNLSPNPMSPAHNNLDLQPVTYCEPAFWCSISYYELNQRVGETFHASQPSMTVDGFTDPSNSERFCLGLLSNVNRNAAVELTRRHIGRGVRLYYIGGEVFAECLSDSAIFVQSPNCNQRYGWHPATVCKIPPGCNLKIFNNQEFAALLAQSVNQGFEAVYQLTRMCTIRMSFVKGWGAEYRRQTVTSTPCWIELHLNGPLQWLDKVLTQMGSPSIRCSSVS
Summary of the method: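 Isothermal titration calorimetry. Sample cell loaded with GST-Smad3 at 20 µM; injector loaded with test compound at 0.2 mM. Compound titrated stepwise into the Smad3 solution, with PBS as control. Heat changes analyzed to derive binding.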

MH1 domain of Smad3 = MH1 domain of Smad3 (Homo sapiens, UniProt P84022); assay: ITC assay, binding to MH1 domain of Smad3
MH1 domain of Smad3, sequence (P84022 10-136 limits assumed): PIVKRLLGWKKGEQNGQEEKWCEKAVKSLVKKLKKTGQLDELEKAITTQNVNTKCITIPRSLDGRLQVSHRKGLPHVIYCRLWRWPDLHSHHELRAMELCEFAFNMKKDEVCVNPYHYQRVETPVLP

[6] = tested on: N protein-induced pulmonary fibrosis; assay: N protein; format: in vivo, C57BL/6J mice; conditions: 10 mg/kg weekly for 30 days
Summary of the method: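 Male C57BL/6J mice (8 weeks) given N protein-expressing AAV or control AAV intranasally in 50 µL PBS. From day 4, test compound 10 mg/kg in saline given i.p. weekly. Sacrificed at day 30; n = 6 per group. Lung Smad3 phosphorylation assessed by western blot.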

Smad2 = Smad2 (Homo sapiens, UniProt Q15796); assay: ITC assay, binding to Smad2; conditions: GST-tagged protein
Smad2, sequence (Q15796 whole entry): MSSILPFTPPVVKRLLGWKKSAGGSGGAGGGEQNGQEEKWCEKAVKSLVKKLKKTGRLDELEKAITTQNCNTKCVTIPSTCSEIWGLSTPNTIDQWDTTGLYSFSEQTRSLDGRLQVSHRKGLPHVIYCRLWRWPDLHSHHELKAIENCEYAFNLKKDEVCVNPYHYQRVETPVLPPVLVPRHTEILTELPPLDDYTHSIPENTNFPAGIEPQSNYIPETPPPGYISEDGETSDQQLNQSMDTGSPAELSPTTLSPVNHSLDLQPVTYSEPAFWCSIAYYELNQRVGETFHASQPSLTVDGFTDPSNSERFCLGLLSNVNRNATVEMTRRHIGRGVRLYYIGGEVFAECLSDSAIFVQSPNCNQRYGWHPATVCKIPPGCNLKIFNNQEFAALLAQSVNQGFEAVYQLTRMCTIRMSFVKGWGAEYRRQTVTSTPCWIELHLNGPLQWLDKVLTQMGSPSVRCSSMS

[7] = tested on: Adriamycin-induced renal fibrosis; assay: Adriamycin-induced renal fibrosis mouse model; format: in vivo, C57BL/6J mice; conditions: 3 mg/kg intraperitoneally daily, 7 days
[8] = tested on: THP1 macrophages and differentiated HL60 neutrophils; assay: Transwell chemotaxis assay, recruitment by N protein-expressing HFL-1 cells; format: cell-based, human; conditions: 20 μM
Summary of the method: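 HFL-1 cells in 24-well plates transfected with plasmids for 12 h, then switched to serum-free Ham's F12 for a further 24 h. THP-1 macrophages seeded in the upper transwell chamber and incubated 16 h. Non-migrated cells removed with a swab; migrated cells stained with crystal violet.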

[9] = tested on: CAGA luciferase reporter gene (a Smad3/4-dependent reporter); assay: CAGA luciferase reporter; format: cell-based, human; conditions: 20 μM, Smad3-dependent manner
Summary of the method: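 Cells co-transfected with a CAGA luciferase reporter (Smad3/4-dependent), a β-galactosidase expression vector and other plasmids, including N protein. Lysed 24 h after transfection; luciferase and β-gal activities measured. Luciferase activity normalized to β-gal to correct for transfection efficiency.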

Smad3 phosphorylation [10] = assay: Nocodazole-induced Smad3 phosphorylation; format: cell-based, human; conditions: HFL-1, LX-2, and AC-16 cells; nocodazole 100 ng/mL, 12 h
[11] = tested on: primary mouse pulmonary fibroblasts; format: cell-based; conditions: 20 μM, 36 h
Summary of the method: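 Primary pulmonary fibroblasts grown out from minced mouse lung (1 mm³ explants) in DMEM with 10% FBS; medium changed every 2 days, passaged with trypsin after one week. Cells transfected with N protein plasmid, then treated with test compound at 20 µM for 36 h. α-SMA and COL1A1 measured by western blot, normalized to tubulin.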

[12] = tested on: Smad3 binding to promoters; assay: ChIP assay, Smad3 binding to cytokine gene promoters in HFL-1 cells; format: cell-based, human; conditions: ChIP analysis
Summary of the method: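 HFL-1 cells crosslinked with 1% formaldehyde for 10 min at room temperature, washed in ice-cold PBS, and lysed in SDS lysis buffer (1% SDS, 10 mM EDTA, 50 mM Tris pH 8.1) with protease inhibitors. Chromatin sonicated to 500–1000 bp, then incubated overnight at 4°C with antibody or rabbit IgG. Complexes pulled down on protein G-Sepharose, washed, eluted, crosslinks reversed, proteinase K-treated.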

Smad2 phosphorylation = assay: N protein-induced Smad2 phosphorylation in HFL-1 cells; format: cell-based, human; conditions: 20 μM, 36 h
Summary of the method: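 HFL-1 cells transfected overnight with N protein plasmid, then exposed to test compound for 36 h (20 µM unless specified). Lysates boiled 10 min in SDS buffer, run on SDS-PAGE, transferred to PVDF and immunoblotted with ECL detection. p-Smad2 and p-Smad3 band intensities normalized to tubulin.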

MH1-MH2 interaction = MH1-MH2 interaction (Homo sapiens, UniProt P84022); assay: coIP and GST pull-down, MH1-MH2 interaction of Smad3; format: biochemical; conditions: coIP assay, GST pull-down assay
MH1-MH2 interaction, sequence (P84022 10-136 limits assumed): as the sequence (P84022 10-136 limits assumed) above
MH1-MH2 interaction, sequence (P84022 232-425 partner limits assumed): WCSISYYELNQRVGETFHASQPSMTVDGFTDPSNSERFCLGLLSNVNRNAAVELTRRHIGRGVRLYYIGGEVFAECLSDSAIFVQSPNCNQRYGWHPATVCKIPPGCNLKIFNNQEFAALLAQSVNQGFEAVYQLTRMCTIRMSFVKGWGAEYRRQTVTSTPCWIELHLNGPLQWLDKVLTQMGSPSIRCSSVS
Summary of the method: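 GST-tagged proteins expressed in E. coli BL21 and purified on glutathione-sepharose; His-tagged proteins purified on Ni-NTA. GST or GST-fusion bound to glutathione beads in PBS for 1 h at 4°C, washed with PBS, then with modified NP-40 buffer. CoIP: lysates incubated 3 h with antibody plus protein G-Sepharose, washed, and immunoblotted.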

TGF-β/Smad signaling = assay: TGF-β-induced Smad3 phosphorylation and α-SMA/COL1A1 expression in cell lines; format: cell-based, human; conditions: 36 h
[13] = tested on: N protein-TβRI, TβRI-TβRII, TβRI-FKBP12 interactions; assay: Co-IP, interactions N protein-TβRI, TβRI-TβRII, TβRI-FKBP12; format: cell-based, human; conditions: HFL-1 cells
Summary of the method: (§1)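 HFL-1 cells transfected with an N protein plasmid using ViaFect. Lysates incubated 3 h with primary antibody plus protein G-Sepharose beads. Beads washed three times with NP-40 lysis buffer. Immunoprecipitates boiled in SDS loading buffer, resolved by SDS-PAGE, transferred to PVDF and probed; bands detected by enhanced chemiluminescence.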

[14] = tested on: primary bone marrow-derived macrophages (BMDMs) and primary neutrophils; format: cell-based; conditions: mouse primary lung fibroblasts expressing N protein, 20 μM
Summary of the method: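 BMDMs: mouse tibial marrow flushed, red cells lysed, filtered at 40 µm, cultured 8 days in DMEM with 25% L929-conditioned medium. Neutrophils: isolated from marrow on a Percoll gradient (52/64/72%) at 1,545 g for 30 min at room temperature; 64/72% interface collected. Migration of both cell types toward N protein-expressing primary lung fibroblasts assessed.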

TβRI-Smad2 interaction = TβRI-Smad2 interaction (Homo sapiens, UniProt Q15796); assay: Co-IP, N protein-induced TβRI-Smad2 interaction; format: cell-based; conditions: coIP
TβRI-Smad2 interaction, sequence (Q15796 2-467 limits assumed): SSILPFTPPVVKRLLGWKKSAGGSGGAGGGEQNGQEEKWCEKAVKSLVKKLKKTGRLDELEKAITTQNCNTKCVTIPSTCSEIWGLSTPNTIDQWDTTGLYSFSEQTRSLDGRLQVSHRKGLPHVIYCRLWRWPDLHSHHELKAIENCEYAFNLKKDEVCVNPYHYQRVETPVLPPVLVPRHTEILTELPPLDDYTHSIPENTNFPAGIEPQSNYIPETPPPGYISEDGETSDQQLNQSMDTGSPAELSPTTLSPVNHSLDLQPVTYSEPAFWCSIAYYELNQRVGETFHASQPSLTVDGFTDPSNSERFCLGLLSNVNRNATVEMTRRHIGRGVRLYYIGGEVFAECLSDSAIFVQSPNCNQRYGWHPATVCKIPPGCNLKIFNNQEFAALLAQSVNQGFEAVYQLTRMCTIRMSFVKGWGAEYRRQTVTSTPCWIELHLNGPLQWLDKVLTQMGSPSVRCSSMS
Summary of the method: as §1

SMILES: COc1cc2c(cc1OC)CN(C(=O)/C=C/c1c(-c3ccccc3)n(C)c3ncccc13)CC2 [(E)-SIS3]
- N protein-induced Smad3 activation (Smad3 phosphorylation [1]; 3 μM, 36 h): no inhibitory effect

SMILES: Cc1cccc(-c2[nH]c(C(C)(C)C)nc2-c2ccc3c(c2)OCO3)n1 [SB505124, reference compound]
- Smad2/3 localization in the presence of N protein ([2]; 10 μM): remain in the cytosol
- N protein-induced TβRI polymerization (TβRI polymerization; 10 μM): could not prevent
- N protein-induced Smad phosphorylation, nuclear translocation, and transactivation activity (Smad3 phosphorylation [1]; 10 μM, 24 h): lost its ability to induce
- N protein-induced TβRI phosphorylation (TβRI phosphorylation): could block
- N protein-induced expression of α-SMA and COL1A1 (α-SMA; HFL-1 cells, 10 μM, 24 h): failed to elevate

SMILES: O=c1c(O)c(N2CCN(Cc3ccc(Br)cc3F)CC2)oc2ccccc12 [RMY-205, 2-(4-(4-bromo-2-fluorobenzyl)piperazin-1-yl)-3-hydroxy-4H-chromen-4-one]
- N protein-induced mRNA expression of IL6, IL8, CCL2, and CXCL10 [3]: downregulated
- weight of the mice and of various organs (heart, liver, spleen, lungs, kidneys) ([4]; 10 mg/kg for 30 days): not significantly changed
- behavior, weight of the body or various organs ([4]; during administration of RMY-205): no abnormal behavior or weight loss
- binding to TβRI (TβRI): not to either Smad2 or TβRI
- AUC ([5]; ip, 10 mg/kg): 2130 ng·h/mL
- AUC(0-inf) ([5]; ip, 10 mg/kg): 2130 ng·h/mL
- Cmax ([5]; ip, 10 mg/kg): 1820 ng/mL
- Tmax ([5]; ip, 10 mg/kg): 0.19 h
- bioavailability ([5]; ip, 10 mg/kg): 42.8%
- half-life ([5]; ip, 10 mg/kg): 8.26 h
- AUC ([5]; iv, 2 mg/kg): 995 ng·h/mL
- AUC(0-inf) ([5]; iv, 2 mg/kg): 995 ng·h/mL
- Vd ([5]; iv, 2 mg/kg): 3 L/kg
- clearance ([5]; iv, 2 mg/kg): 34 mL/min/kg
- half-life ([5]; iv, 2 mg/kg): 1.98 h
- AUC ([5]; po, 10 mg/kg): 1870 ng·h/mL
- AUC(0-inf) ([5]; po, 10 mg/kg): 1870 ng·h/mL
- Cmax ([5]; po, 10 mg/kg): 1040 ng/mL
- Tmax ([5]; po, 10 mg/kg): 0.33 h
- bioavailability ([5]; po, 10 mg/kg): 37.6%
- half-life ([5]; po, 10 mg/kg): 2.55 h
- Kd (Smad3): 8 µM
- Kd (MH1 domain of Smad3): 13.3 µM
- N protein-induced phosphorylation of Smad3 in lung [6]: suppression
- N protein-induced secretion of CCL2, CXCL10, and IL-6 in bronchoalveolar lavage fluid [6]: suppression
- N protein-promoted infiltration of macrophages and neutrophils in the lung tissue [6]: markedly attenuated
- alveolar septal thickening, α-SMA expression and collagen deposition ([6]; intraperitoneally): alleviated alveolar septal thickening and decreased α-SMA expression and collagen deposition
- binding to Smad2 (Smad2): not to either Smad2 or TβRI
- renal fibrosis, Smad3 phosphorylation and COL1A1 expression induced by Adriamycin [7]: effectively alleviate
- N protein-induced Smad2/3 nuclear translocation ([2]; 20 μM): blocked
- N protein-induced TβRI polymerization (TβRI polymerization; 20 μM): not influenced
- N protein-induced phosphorylation of Smad3 (Smad3 phosphorylation [1]; 20 μM, 36 h): inhibition
- recruiting THP1 macrophages and differentiated HL60 neutrophils by N protein [8]: attenuation
- N protein-induced transactivation activity of Smad [9]: inhibited
- nocodazole-induced Smad3 phosphorylation (Smad3 phosphorylation [10]): inhibited
- N protein-elevated mRNA of CCL2, CXCL10, and IL-6 expression and their release levels [11]: suppression
- N protein-induced α-SMA and COL1A1 expression [11]: significantly inhibited
- Smad3 binding to the promoters of genes of cytokines [12]: inhibited
- N protein-induced α-SMA and COL1A1 expression levels and collagen secretion (α-SMA; HFL-1 cells, time- and dose-dependent manner): downregulate
- α-SMA inhibition ratio (%) (α-SMA; N-protein transfected HFL-1 cells, 10 μM, 24 h): 50.9 ± 14.0%
- N protein-induced phosphorylation of Smad2 (Smad2 phosphorylation): not of Smad2
- interaction between MH1 and MH2 domains (MH1-MH2 interaction): substantially enhance
- TGF-β-induced Smad3 phosphorylation and α-SMA and COL1A1 expression (TGF-β/Smad signaling; HFL-1, AC16, LX-2 and human primary dermal cells, TGF-β 2 ng/mL): effectively inhibited
- inhibition of TGF-β-induced Smad3 phosphorylation and α-SMA expression, compared with (E)-SIS3 (TGF-β/Smad signaling; HFL-1 cells, (E)-SIS3 3 μM): comparable with that by (E)-SIS3
- interactions between N protein and TβRI, TβRI and TβRII, or TβRI and FKBP12 [13]: did not interfere
- recruitment of primary BMDMs and primary neutrophils [14]: abolished
- N protein-induced TβRI interaction with Smad2 (TβRI-Smad2 interaction): not with Smad2
